According to ChEMBL document CHEMBL3046221, “Asymmetric chloronicotinyl insecticide, 1-[1-(6-chloro-3-pyridyl)ethyl]-2-nitroiminoimidazolidine: preparation, resolution and biological activities toward insects and their nerve preparations” (Biosci Biotechnol Biochem, 2003):

What was measured:
[1] = target: T1, Nicotinic acetylcholine receptor alpha 5 subunit (Musca domestica, UniProt A9XFY4); experiment: Displacement of [3HIMI from nicotinic acetylcholine receptor in Musca domestica (house fly) head membranes incubated for 60 min by liquid scintillation counting method; parameters: species or system Membrane
T1 sequence (A9XFY4 whole entry): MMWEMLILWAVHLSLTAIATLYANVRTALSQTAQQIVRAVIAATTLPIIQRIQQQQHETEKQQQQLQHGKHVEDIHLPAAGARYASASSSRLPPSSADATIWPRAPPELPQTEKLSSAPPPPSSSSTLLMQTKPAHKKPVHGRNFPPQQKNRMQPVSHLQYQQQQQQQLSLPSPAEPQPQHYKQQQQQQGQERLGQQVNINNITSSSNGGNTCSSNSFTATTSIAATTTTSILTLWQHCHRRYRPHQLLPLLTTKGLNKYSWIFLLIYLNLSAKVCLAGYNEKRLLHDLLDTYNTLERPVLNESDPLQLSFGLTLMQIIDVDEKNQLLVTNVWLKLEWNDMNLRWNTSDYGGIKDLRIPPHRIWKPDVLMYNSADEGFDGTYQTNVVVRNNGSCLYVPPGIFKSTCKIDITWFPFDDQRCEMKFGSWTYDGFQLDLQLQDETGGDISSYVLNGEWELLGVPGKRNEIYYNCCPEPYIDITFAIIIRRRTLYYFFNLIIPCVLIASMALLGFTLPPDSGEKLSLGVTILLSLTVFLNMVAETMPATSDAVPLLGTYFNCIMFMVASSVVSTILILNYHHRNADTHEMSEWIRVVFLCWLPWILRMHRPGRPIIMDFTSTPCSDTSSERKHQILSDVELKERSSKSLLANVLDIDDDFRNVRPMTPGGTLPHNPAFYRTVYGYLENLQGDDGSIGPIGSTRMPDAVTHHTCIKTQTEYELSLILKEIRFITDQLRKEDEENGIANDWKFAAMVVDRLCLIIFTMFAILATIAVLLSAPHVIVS
Procedure, shortened: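 Housefly heads homogenized in pH 7.4 phosphate/sucrose/EDTA buffer; 700 g and 125,000 g spins; pellet resuspended in pH 7.4 phosphate, 50 mM NaCl, 0.1% Triton X-100. Membranes (3 mg/ml protein) preincubated with compound in DMSO 3-5 min at 24°C, then [3H]imidacloprid 10 nM final, 60 min at 24°C. GF/B filtration; IC50 for inhibition of specific binding.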

Musca domestica [2] = experiment: Insecticidal activity against female Musca domestica (house fly) administered through injection into dorsal side of thorax measured 1 hr post dose; type: functional
Musca domestica [3] = experiment: Insecticidal activity against female Musca domestica (house fly) administered through injection into dorsal side of thorax pre-treated with 0.2% w/v NIA and 0.2% w/v PB before compound injection measured 1 hr post dose; type: functional
Procedure, shortened: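 Female houseflies anesthetized with CO2 were given 1 µl methanol with NIA 0.2% and PB 0.2% (w/v) topically on the abdomen. After 1 h at 25°C, 0.22 µl of compound in 50% aqueous ethanol at various concentrations was injected. Dead or paralyzed flies were counted 1 h later at 25°C, and ED50 (mol/insect) was derived by probit analysis.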

Periplaneta americana = experiment: Neuroblocking potency against Periplaneta americana (American cockroach) abdominal central nerve cord assessed as compound concentration at which the frequency first reduced below 10 counts/30 secs […] by electrophysiologt method; type: functional

| SMILES | IC50 [1] [µM] | ED50 (Musca domestica [2]) [fmol] | ED50 (Musca domestica [3]) [fmol] | Activity (Periplaneta americana) [µM] |
| --- | --- | --- | --- | --- |
| CC(c1ccc(Cl)nc1)N1CCN/C1=N\[N+](=O)[O-] (racemic) [(R,S)-METHYL-IMIDACLOPRID] | 0.21 | 26 | 1.7 | 15 |
| Clc1ccc([C@@H]2C[C@H]3CC[C@@H]2N3)cn1 [(+)-EPIBATIDINE] | 2.79 |  |  |  |
| Clc1ccc([C@H]2C[C@@H]3CC[C@H]2N3)cn1 [(-)-EPIBATIDINE] | 1.34 |  |  |  |
| C[C@H](c1ccc(Cl)nc1)N1CCN/C1=N\[N+](=O)[O-] [(R)-METHYL-IMIDACLOPRID] | 0.95 | 55 | 2.3 | 73 |
| C[C@@H](c1ccc(Cl)nc1)N1CCN/C1=N\[N+](=O)[O-] [(S)-METHYL-IMIDACLOPRID] | 0.19 | 45 | 1.1 | 5.9 |
| O=[N+]([O-])/N=C1\NCCN1Cc1ccc(Cl)nc1 [IMIDACLOPRID] |  | 2.2 | 0.26 | 2.3 |
| CN1CCC[C@H]1c1cccnc1 [NICOTINE] | 11.9 |  |  |  |
| CN1CCC[C@@H]1c1cccnc1 [R-NICOTINE] | 422 |  |  |  |
